According to PMC8963331 (Toxicological Sciences, 2022):
“Also recorded” adds a separate entry of the source. Marks after values point to notes of the source that are not given here.

Key:
[1] = Dog 4-, 13-, 39-week repeat-dose general toxicity studies; format: in vivo; conditions: both, beagle, dog, in vivo, oral
beagle dogs = test: as above; format: in vivo
[2] = Human plasma protein binding; format: in vitro ADME
[3] = mice; 10 mg/kg oral; ref Sandborn et al., 2020; cited from earlier work
[4] = test system: Time-mated female rabbits; test: Rabbit embryo–fetal development; format: in vivo; conditions: for Corpora lutea (mean ± SD) / Implantation sites (mean ± SD) / Preimplantation loss (mean ± SD) / Total resorptions (mean ± SD) / Females with live fetuses / Pregnant females: rabbit EFD; for Females with live fetuses / Pregnant females: 22 total females
Method in brief: (§1)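 Time-mated female rabbits, 6–8 months old at dosing start, gavaged daily (10 ml/kg) with vehicle or 10, 30 or 60 mg/kg/day test compound over GDs 7–19; n = 22/group plus a toxicokinetic group. Cesarean-section endpoints: corpora lutea, implantation sites, preimplantation loss, resorptions. Fetuses weighed and examined externally, viscerally and, after evisceration and Alizarin Red S staining, skeletally. Fetal weights analysed by ANCOVA with Dunnett's test, litter size as covariate.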

[5] = Rabbit embryo–fetal development; format: in vivo; conditions: female, rabbit, in vivo, oral
Method in brief: as §1

[6] = test system: JAK1, JAK2, JAK3, and TYK2; conditions: ref Sandborn et al., 2020; cited from earlier work
[7] = Rat embryo–fetal development; format: in vivo; conditions: female, rat, in vivo, oral
Method in brief: (§2)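 Time-mated female Crl:CD Sprague Dawley rats, 10–12 weeks old at dosing start, gavaged daily (10 ml/kg) with 0 (vehicle), 30, 100 or 1000 mg/kg/day test compound on GDs 6–17; n = 22/group plus a toxicokinetic group. Cesarean-section counts: corpora lutea, implantation sites, preimplantation loss, resorptions. Fetuses weighed and checked for external, visceral and skeletal (Alizarin Red S, after evisceration) abnormalities. Fetal weights compared by ANCOVA/Dunnett with litter size as covariate.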

Time-mated female rats = test: Rat embryo–fetal development; format: in vivo; conditions: for Corpora lutea (mean ± SD) / Implantation sites (mean ± SD) / Preimplantation loss (mean ± SD) / Total resorptions (mean ± SD) / Females with live fetuses / Pregnant females: rat EFD; for Females with live fetuses / Pregnant females: 22 total females
Method in brief: as §2

[8] = test system: Crl:CD Sprague Dawley (SD) rats; test: Rat fertility and early embryonic development; format: in vivo; conditions: for Fertility index / Mating index / Pregnancy rate / Females mated: rat FEED; for Females mated: 22 females paired
[9] = Rat fertility and early embryonic development; format: in vivo; conditions: both, Sprague-Dawley (Crl:CD), rat, in vivo, oral
[10] = dog, 39-week study, 100 mg/kg/day
[11] = dog, 39-week study, 100 mg/kg/day, reversible
[12] = dog, 39-week study, 30 and 100 mg/kg/day

SMILES: Cc1cc(Nc2cc3ncccc3c(N[C@@H]3C[C@H]4CC[C@@H](C3)N4CCC#N)n2)n[nH]1 [izencitinib, Izencitinib]
- NOAEL at 39 weeks [1]: 30 mg/kg/day
- effects on ophthalmology, electrocardiography, food consumption, urinalysis (beagle dogs; all dog studies): No effects
- tolerability (beagle dogs; dog 4-week study, 300 mg/kg/day, after 12–13 days): not tolerated
- early euthanasia (beagle dogs; dog 4-week study, 300/100 mg/kg/day, days 18 and 19): 3 dogs
- early euthanasia (beagle dogs; dog 39-week study, 100 mg/kg/day, at 25–26 weeks, skin observations): 2 dogs
- organ weights and microscopic findings in male reproductive tissues (beagle dogs; dog repeat-dose studies, up to highest tested doses): no microscopic findings
- effects on lipid levels (beagle dogs; dog repeat-dose toxicity studies, any dose): no effects
- dose with decreased hematopoietic and lymphoid cellularity (microscopic) (beagle dogs; dog, 4- and 13-week studies): ≥ 100 mg/kg/day
- red blood cell parameters, change (beagle dogs; dog, 4- and 13-week studies, 100 mg/kg/day, reversible): 0.82–0.85 ×
- changes in reticulocyte levels (beagle dogs; dog, 4- and 13-week studies, any dose): No changes
- no observed adverse effect level (beagle dogs; dog, 4 weeks): 30^c mg/kg/day
- effects on white blood cell parameters (beagle dogs; dog, 4 weeks, end of dosing phase): No significant effects
- fibrinogen levels, change (beagle dogs; dog, 13- and 39-week studies, 100 mg/kg/day): 1.3–1.4 ×
- effects on white blood cell, lymphocyte, or neutrophil counts (beagle dogs; dog, 13 weeks): No izencitinib-related effects
- no observed adverse effect level (beagle dogs; dog, 13 weeks): 30^c mg/kg/day
- platelets, change (beagle dogs; dog, 13 weeks, 100 mg/kg/day, reversible): 1.5 ×
- dose with decreased hematopoietic and lymphoid cellularity (microscopic) (beagle dogs; dog, 39-week study): ≥ 30 mg/kg/day
- red blood cell parameters, change (beagle dogs; [10]): 0.76–0.79 ×
- tolerability (beagle dogs; [10]): not tolerated
- hemoglobin levels, change (beagle dogs; dog, 39-week study, 100 mg/kg/day, after recovery): 0.87 ×
- white blood cell counts, change (beagle dogs; dog, 39-week study, 100 mg/kg/day, recovery animals): 1.3 ×
- helper T cells (immunophenotyping), change (beagle dogs; [11]): 0.71 ×
- lymphocyte counts, change (beagle dogs; [11]): 0.70 ×
- total T cells (immunophenotyping), change (beagle dogs; [11]): 0.71 ×
- total lymphocytes (immunophenotyping), change (beagle dogs; [11]): 0.70 ×
- B cells (immunophenotyping), change (beagle dogs; dog, 39-week study, 100 mg/kg/day, without reversibility in 4-week recovery): 0.59 ×
- neutrophils, change (beagle dogs; [12]): 1.3–1.5 ×
- platelets, change (beagle dogs; [12]): 1.3–2.2 ×
- hematocrit, change (beagle dogs; dog, 39-week study, 30 and 100 mg/kg/day, after recovery): 0.90–0.92 ×
- reticulocytes, change (beagle dogs; dog, 39-week study, 30 and 100 mg/kg/day, reversible): 0.45–0.51 ×
- red blood cell parameters, change (beagle dogs; dog, 39 weeks, 30 mg/kg/day): 0.90–0.91 ×
- white blood cell counts, change (beagle dogs; dog, 39 weeks, 30 mg/kg/day, end of dosing phase): 1.2 ×
- effects on prothrombin time or activated partial thromboplastin time (beagle dogs; dog, any dose, 3 studies): No effects
- microscopic findings in GI tissues (beagle dogs; dog, up to 100 mg/kg/day, all 3 studies): no adverse microscopic findings
- fraction unbound [2]: 0.146
- colon:plasma AUC ratio [3]: 3883
- effects on fetal parameters ([4]; rabbit): no effects
- Corpora lutea (mean ± SD) ([4]; 10 mg/kg/day oral GDs 7–19): 10 ± 1.7
- Implantation sites (mean ± SD) ([4]; 10 mg/kg/day oral GDs 7–19): 10 ± 1.6
- Preimplantation loss (mean ± SD) ([4]; 10 mg/kg/day oral GDs 7–19): 1.0 ± 0.8
- Total resorptions (mean ± SD) ([4]; 10 mg/kg/day oral GDs 7–19): 0 ± 0.4
- Females with live fetuses ([4]; 10 mg/kg/day oral GDs 7–19): 20
- Pregnant females ([4]; 10 mg/kg/day oral GDs 7–19): 22
- Corpora lutea (mean ± SD) ([4]; 30 mg/kg/day oral GDs 7–19): 11 ± 2.0
- Implantation sites (mean ± SD) ([4]; 30 mg/kg/day oral GDs 7–19): 10 ± 1.9
- Preimplantation loss (mean ± SD) ([4]; 30 mg/kg/day oral GDs 7–19): 1.0 ± 0.9
- Total resorptions (mean ± SD) ([4]; 30 mg/kg/day oral GDs 7–19): 0 ± 0.4
- Females with live fetuses ([4]; 30 mg/kg/day oral GDs 7–19): 21
- Pregnant females ([4]; 30 mg/kg/day oral GDs 7–19): 21
- Corpora lutea (mean ± SD) ([4]; 60 mg/kg/day oral GDs 7–19): 11 ± 2.3
- Implantation sites (mean ± SD) ([4]; 60 mg/kg/day oral GDs 7–19): 10 ± 2.8
- Preimplantation loss (mean ± SD) ([4]; 60 mg/kg/day oral GDs 7–19): 1.0 ± 1.5
- Total resorptions (mean ± SD) ([4]; 60 mg/kg/day oral GDs 7–19): 1 ± 1.6
- Females with live fetuses ([4]; 60 mg/kg/day oral GDs 7–19): 21
- Pregnant females ([4]; 60 mg/kg/day oral GDs 7–19): 22
- effects on cesarean section parameters ([4]; rabbit, any dose): no adverse effects
- tolerability ([4]; rabbit, up to 60 mg/kg/day): well tolerated
- NOAEL [5]: 60 mg/kg/day
- human cellular JAK IC50 range, uncorrected [6]: 0.01273 to 0.08031 µg/mL
- NOAEL [7]: 1000 mg/kg/day
- Corpora lutea (mean ± SD) (Time-mated female rats; 30 mg/kg/day oral GDs 6–17): 14 ± 2.0
- Implantation sites (mean ± SD) (Time-mated female rats; 30 mg/kg/day oral GDs 6–17): 14 ± 2.0
- Preimplantation loss (mean ± SD) (Time-mated female rats; 30 mg/kg/day oral GDs 6–17): 1.0 ± 0.9
- Total resorptions (mean ± SD) (Time-mated female rats; 30 mg/kg/day oral GDs 6–17): 0 ± 0.6
- Females with live fetuses (Time-mated female rats; 30 mg/kg/day oral GDs 6–17): 22
- Pregnant females (Time-mated female rats; 30 mg/kg/day oral GDs 6–17): 22
- Corpora lutea (mean ± SD) (Time-mated female rats; 100 mg/kg/day oral GDs 6–17): 14 ± 2.3
- Implantation sites (mean ± SD) (Time-mated female rats; 100 mg/kg/day oral GDs 6–17): 13 ± 1.8
- Preimplantation loss (mean ± SD) (Time-mated female rats; 100 mg/kg/day oral GDs 6–17): 1.0 ± 1.2
- Total resorptions (mean ± SD) (Time-mated female rats; 100 mg/kg/day oral GDs 6–17): 0 ± 0.7
- Females with live fetuses (Time-mated female rats; 100 mg/kg/day oral GDs 6–17): 22
- Pregnant females (Time-mated female rats; 100 mg/kg/day oral GDs 6–17): 22
- Corpora lutea (mean ± SD) (Time-mated female rats; 1000 mg/kg/day oral GDs 6–17): 14 ± 1.7
- Implantation sites (mean ± SD) (Time-mated female rats; 1000 mg/kg/day oral GDs 6–17): 13 ± 1.9
- Preimplantation loss (mean ± SD) (Time-mated female rats; 1000 mg/kg/day oral GDs 6–17): 1.0 ± 1.0
- Total resorptions (mean ± SD) (Time-mated female rats; 1000 mg/kg/day oral GDs 6–17): 0 ± 1.1
- Females with live fetuses (Time-mated female rats; 1000 mg/kg/day oral GDs 6–17): 22
- Pregnant females (Time-mated female rats; 1000 mg/kg/day oral GDs 6–17): 22
- effects on cesarean section parameters (Time-mated female rats; rat, all doses): no effects
- fetal external, visceral, or skeletal malformations (Time-mated female rats; rat, all doses): no observations
- Fertility index ([8]; 30 mg/kg/day oral): 90.9%
- Mating index ([8]; 30 mg/kg/day oral): 100.0%
- Pregnancy rate ([8]; 30 mg/kg/day oral): 90.9%
- Females mated ([8]; 30 mg/kg/day oral): 22 n
- Females mated ([8]; 100 mg/kg/day oral): 21 n
- Fertility index ([8]; 1000 mg/kg/day oral): 95.2%
- Mating index ([8]; 1000 mg/kg/day oral): 95.5%
- Pregnancy rate ([8]; 1000 mg/kg/day oral): 90.9%
- Females mated ([8]; 1000 mg/kg/day oral): 21 n
- effect on male or female fertility ([8]; rat, up to 1000 mg/kg/day): did not affect; also recorded: No effects
- NOAEL [9]: 1000 mg/kg/day
